# Tests used:
# Cerastium arvense [1] = experiment: Post-emergence herbicidal activity against Cerastium arvense assessed as growth inhibition at 75 g ai/ha measured 15 days post compound treatment under green house conditions; format: functional; details: 360 h, read-out: GI
# Outline: (§1)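 Compounds formulated as 100 g/L emulsifiable concentrate (DMF solvent, Tween-80 emulsifier), diluted with water, sprayed post-emergence on pot-grown weeds in clay soil (pH 6.5, 1.6% organic matter). Seeds sown 1-3 cm deep, grown at 15-30 °C. Dicots were treated at the 2-leaf stage and monocots at the 1-leaf stage. Untreated and DMF-treated controls were included. Injury was rated visually 15 days after treatment.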
# Rumex acetosa [2] = experiment: Post-emergence herbicidal activity against Rumex acetosa assessed as growth inhibition at 37.5 g ai/ha measured 15 days post compound treatment under green house conditions; format: functional; details: 360 h, read-out: GI; outline: as §1
# Polygonum humifusum [3] = experiment: Post-emergence herbicidal activity against Polygonum humifusum assessed as growth inhibition at 150 g ai/ha measured 15 days post compound treatment under green house conditions; format: functional; details: 360 h, read-out: GI; outline: as §1
# Amaranthus retroflexus [4] = experiment: Post-emergence herbicidal activity against Amaranthus retroflexus assessed as growth inhibition at 75 g ai/ha measured 15 days post compound treatment under green house conditions; format: functional; details: 360 h, read-out: GI; outline: as §1
# Cerastium arvense [5] = experiment: Post-emergence herbicidal activity against Cerastium arvense assessed as growth inhibition at 150 g ai/ha measured 15 days post compound treatment under green house conditions; format: functional; details: 360 h, read-out: GI; outline: as §1
# Digitaria sanguinalis = experiment: Post-emergence herbicidal activity against Digitaria sanguinalis (hairy crabgrass) assessed as growth inhibition at 150 g ai/ha measured 15 days post compound treatment under green house conditions; format: functional; details: 360 h, read-out: GI; outline: as §1
# Cyperus iria [6] = experiment: Post-emergence herbicidal activity against Cyperus iria assessed as growth inhibition at 75 g ai/ha measured 15 days post compound treatment under green house conditions; format: functional; details: 360 h, read-out: GI; outline: as §1
# Poa annua = experiment: Post-emergence herbicidal activity against Poa annua assessed as growth inhibition at 150 g ai/ha measured 15 days post compound treatment under green house conditions; format: functional; details: 360 h, read-out: GI; outline: as §1
# Galium aparine [7] = experiment: Post-emergence herbicidal activity against Galium aparine assessed as growth inhibition at 37.5 g ai/ha measured 15 days post compound treatment under green house conditions; format: functional; details: 360 h, read-out: GI; outline: as §1
# Chenopodium album [8] = experiment: Post-emergence herbicidal activity against Chenopodium album assessed as growth inhibition at 75 g ai/ha measured 15 days post compound treatment under green house conditions; format: functional; details: 360 h, read-out: GI; outline: as §1
# Eclipta prostrata [9] = experiment: Post-emergence herbicidal activity against Eclipta prostrata assessed as growth inhibition at 37.5 g ai/ha measured 15 days post compound treatment under green house conditions; format: functional; details: 360 h, read-out: GI; outline: as §1
# Polygonum humifusum [10] = experiment: Post-emergence herbicidal activity against Polygonum humifusum assessed as growth inhibition at 37.5 g ai/ha measured 15 days post compound treatment under green house conditions; format: functional; details: 360 h, read-out: GI; outline: as §1
# Cerastium arvense [11] = experiment: Post-emergence herbicidal activity against Cerastium arvense assessed as growth inhibition at 37.5 g ai/ha measured 15 days post compound treatment under green house conditions; format: functional; details: 360 h, read-out: GI; outline: as §1
# Amaranthus retroflexus [12] = experiment: Post-emergence herbicidal activity against Amaranthus retroflexus assessed as growth inhibition at 37.5 g ai/ha measured 15 days post compound treatment under green house conditions; format: functional; details: 360 h, read-out: GI; outline: as §1
# Chenopodium album [13] = experiment: Post-emergence herbicidal activity against Chenopodium album assessed as growth inhibition at 37.5 g ai/ha measured 15 days post compound treatment under green house conditions; format: functional; details: 360 h, read-out: GI; outline: as §1
# Rumex acetosa [14] = experiment: Post-emergence herbicidal activity against Rumex acetosa assessed as growth inhibition at 75 g ai/ha measured 15 days post compound treatment under green house conditions; format: functional; details: 360 h, read-out: GI; outline: as §1
# Eclipta prostrata [15] = experiment: Post-emergence herbicidal activity against Eclipta prostrata assessed as growth inhibition at 150 g ai/ha measured 15 days post compound treatment under green house conditions; format: functional; details: 360 h, read-out: GI; outline: as §1
# Rumex acetosa [16] = experiment: Post-emergence herbicidal activity against Rumex acetosa assessed as growth inhibition at 150 g ai/ha measured 15 days post compound treatment under green house conditions; format: functional; details: 360 h, read-out: GI; outline: as §1
# Amaranthus retroflexus [17] = experiment: Post-emergence herbicidal activity against Amaranthus retroflexus assessed as growth inhibition at 150 g ai/ha measured 15 days post compound treatment under green house conditions; format: functional; details: 360 h, read-out: GI; outline: as §1
# Cyperus iria [18] = experiment: Post-emergence herbicidal activity against Cyperus iria assessed as growth inhibition at 150 g ai/ha measured 15 days post compound treatment under green house conditions; format: functional; details: 360 h, read-out: GI; outline: as §1
# Brassica juncea = experiment: Post-emergence herbicidal activity against Brassica juncea assessed as growth inhibition at 150 g ai/ha measured 15 days post compound treatment under green house conditions; format: functional; details: 360 h, read-out: GI; outline: as §1
# Galium aparine [19] = experiment: Post-emergence herbicidal activity against Galium aparine assessed as growth inhibition at 75 g ai/ha measured 15 days post compound treatment under green house conditions; format: functional; details: 360 h, read-out: GI; outline: as §1
# Polygonum humifusum [20] = experiment: Post-emergence herbicidal activity against Polygonum humifusum assessed as growth inhibition at 75 g ai/ha measured 15 days post compound treatment under green house conditions; format: functional; details: 360 h, read-out: GI; outline: as §1
# Galium aparine [21] = experiment: Post-emergence herbicidal activity against Galium aparine assessed as growth inhibition at 150 g ai/ha measured 15 days post compound treatment under green house conditions; format: functional; details: 360 h, read-out: GI; outline: as §1
# Cyperus iria [22] = experiment: Post-emergence herbicidal activity against Cyperus iria assessed as growth inhibition at 37.5 g ai/ha measured 15 days post compound treatment under green house conditions; format: functional; details: 360 h, read-out: GI; outline: as §1
# Eclipta prostrata [23] = experiment: Post-emergence herbicidal activity against Eclipta prostrata assessed as growth inhibition at 75 g ai/ha measured 15 days post compound treatment under green house conditions; format: functional; details: 360 h, read-out: GI; outline: as §1
# Chenopodium album [24] = experiment: Post-emergence herbicidal activity against Chenopodium album assessed as growth inhibition at 150 g ai/ha measured 15 days post compound treatment under green house conditions; format: functional; details: 360 h, read-out: GI; outline: as §1
# [25] = target: T1, Acetolactate synthase, chloroplastic (Arabidopsis thaliana, UniProt P17597)
# T1 sequence (P17597 whole entry): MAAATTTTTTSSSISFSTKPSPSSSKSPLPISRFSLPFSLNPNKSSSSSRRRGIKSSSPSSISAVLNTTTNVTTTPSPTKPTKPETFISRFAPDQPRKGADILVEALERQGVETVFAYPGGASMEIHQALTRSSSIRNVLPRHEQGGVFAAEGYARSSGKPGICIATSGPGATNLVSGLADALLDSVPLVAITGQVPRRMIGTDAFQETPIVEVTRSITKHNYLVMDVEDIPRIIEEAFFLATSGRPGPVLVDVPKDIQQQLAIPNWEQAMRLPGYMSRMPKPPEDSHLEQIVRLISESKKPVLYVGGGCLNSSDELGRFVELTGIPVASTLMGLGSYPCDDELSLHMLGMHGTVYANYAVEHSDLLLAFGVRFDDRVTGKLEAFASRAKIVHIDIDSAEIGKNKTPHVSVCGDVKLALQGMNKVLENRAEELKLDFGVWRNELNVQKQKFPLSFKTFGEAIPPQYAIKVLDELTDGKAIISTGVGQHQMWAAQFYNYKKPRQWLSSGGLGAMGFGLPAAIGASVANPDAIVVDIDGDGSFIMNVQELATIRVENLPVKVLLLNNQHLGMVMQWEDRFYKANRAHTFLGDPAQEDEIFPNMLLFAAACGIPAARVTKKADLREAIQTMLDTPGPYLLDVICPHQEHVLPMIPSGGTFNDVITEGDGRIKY
# Echinochloa crus-galli = experiment: Post-emergence herbicidal activity against Echinochloa crus-galli (barnyard grass) assessed as growth inhibition at 150 g ai/ha measured 15 days post compound treatment under green house conditions; format: functional; details: 360 h, read-out: GI; outline: as §1
SMILES,inhibition of growth at 75 g/ha (Cerastium arvense [1]),inhibition of growth at 37.5 g/ha (Rumex acetosa [2]),inhibition of growth at 150 g/ha (Polygonum humifusum [3]),inhibition of growth at 75 g/ha (Amaranthus retroflexus [4]),inhibition of growth at 150 g/ha (Cerastium arvense [5]),inhibition of growth at 150 g/ha (Digitaria sanguinalis),inhibition of growth at 75 g/ha (Cyperus iria [6]),inhibition of growth at 150 g/ha (Poa annua),inhibition of growth at 37.5 g/ha (Galium aparine [7]),inhibition of growth at 75 g/ha (Chenopodium album [8]),inhibition of growth at 37.5 g/ha (Eclipta prostrata [9]),inhibition of growth at 37.5 g/ha (Polygonum humifusum [10]),inhibition of growth at 37.5 g/ha (Cerastium arvense [11]),inhibition of growth at 37.5 g/ha (Amaranthus retroflexus [12]),inhibition of growth at 37.5 g/ha (Chenopodium album [13]),inhibition of growth at 75 g/ha (Rumex acetosa [14]),inhibition of growth at 150 g/ha (Eclipta prostrata [15]),inhibition of growth at 150 g/ha (Rumex acetosa [16]),inhibition of growth at 150 g/ha (Amaranthus retroflexus [17]),inhibition of growth at 150 g/ha (Cyperus iria [18]),also measured
Cc1ccn2nc(S(=O)(=O)Nc3c(F)cccc3F)nc2n1,≥ 90%,50%,≥ 90%,≥ 90%,≥ 90%,≥ 80%,50%,50%,50%,≥ 90%,≥ 90%,≥ 80%,≥ 90%,≥ 90%,50%,50%,≥ 90%,≥ 80%,≥ 90%,50%,inhibition of growth at 150 g/ha (Brassica juncea): ≥ 90%; inhibition of growth at 75 g/ha (Galium aparine [19]): 50%; inhibition of growth at 75 g/ha (Polygonum humifusum [20]): ≥ 90%; inhibition of growth at 150 g/ha (Galium aparine [21]): ≥ 80%; inhibition of growth at 37.5 g/ha (Cyperus iria [22]): 50%; inhibition of growth at 75 g/ha (Eclipta prostrata [23]): ≥ 90%; inhibition of growth at 150 g/ha (Chenopodium album [24]): ≥ 90%; Ki [25]: 0.36 µM; inhibition of growth at 150 g/ha (Echinochloa crus-galli): 50%
COc1ccn2nc(S(=O)(=O)Nc3cccc(Cl)c3Cl)nc2n1,< 50%,50%,50%,50%,< 50%,< 50%,50%,< 50%,50%,< 50%,50%,50%,< 50%,50%,< 50%,50%,≥ 50%,50%,≥ 50%,50%,inhibition of growth at 150 g/ha (Brassica juncea): ≥ 80%; inhibition of growth at 75 g/ha (Galium aparine [19]): 50%; inhibition of growth at 75 g/ha (Polygonum humifusum [20]): 50%; inhibition of growth at 150 g/ha (Galium aparine [21]): 50%; inhibition of growth at 37.5 g/ha (Cyperus iria [22]): 50%; inhibition of growth at 75 g/ha (Eclipta prostrata [23]): 50%; inhibition of growth at 150 g/ha (Chenopodium album [24]): < 50%; Ki [25]: 14.8 µM; inhibition of growth at 150 g/ha (Echinochloa crus-galli): < 50%
Cc1nc(C(F)(F)F)cc2nc(S(=O)(=O)Nc3c(F)cccc3F)nn12,50%,50%,50%,< 50%,50%,< 50%,< 50%,< 50%,50%,≥ 80%,50%,< 50%,50%,< 50%,≥ 80%,50%,≥ 80%,50%,< 50%,< 50%,inhibition of growth at 150 g/ha (Brassica juncea): ≥ 80%; inhibition of growth at 75 g/ha (Galium aparine [19]): ≥ 80%; inhibition of growth at 75 g/ha (Polygonum humifusum [20]): < 50%; inhibition of growth at 150 g/ha (Galium aparine [21]): ≥ 80%; inhibition of growth at 37.5 g/ha (Cyperus iria [22]): < 50%; inhibition of growth at 75 g/ha (Eclipta prostrata [23]): ≥ 80%; inhibition of growth at 150 g/ha (Chenopodium album [24]): ≥ 90%; Ki [25]: 70.6 µM; inhibition of growth at 150 g/ha (Echinochloa crus-galli): < 50%
COC(=O)c1cccc(Cl)c1NS(=O)(=O)c1nc2c(Cl)c(C)nc(C)n2n1,50%,50%,50%,50%,50%,< 50%,50%,< 50%,≥ 80%,≥ 80%,50%,50%,< 50%,50%,≥ 80%,50%,≥ 50%,50%,50%,50%,inhibition of growth at 150 g/ha (Brassica juncea): ≥ 90%; inhibition of growth at 75 g/ha (Galium aparine [19]): ≥ 80%; inhibition of growth at 75 g/ha (Polygonum humifusum [20]): 50%; inhibition of growth at 150 g/ha (Galium aparine [21]): ≥ 80%; inhibition of growth at 37.5 g/ha (Cyperus iria [22]): 50%; inhibition of growth at 75 g/ha (Eclipta prostrata [23]): 50%; inhibition of growth at 150 g/ha (Chenopodium album [24]): ≥ 80%; inhibition of growth at 150 g/ha (Echinochloa crus-galli): < 50%
Cc1nc(C(F)(F)F)cc2nc(S(=O)(=O)Nc3c(Cl)cccc3Cl)nn12,50%,≥ 80%,≥ 80%,< 50%,50%,< 50%,50%,< 50%,50%,≥ 80%,50%,50%,< 50%,< 50%,≥ 80%,≥ 80%,≥ 90%,≥ 80%,< 50%,50%,inhibition of growth at 150 g/ha (Brassica juncea): ≥ 90%; inhibition of growth at 75 g/ha (Galium aparine [19]): ≥ 80%; inhibition of growth at 75 g/ha (Polygonum humifusum [20]): ≥ 80%; inhibition of growth at 150 g/ha (Galium aparine [21]): ≥ 80%; inhibition of growth at 37.5 g/ha (Cyperus iria [22]): 50%; inhibition of growth at 75 g/ha (Eclipta prostrata [23]): 50%; inhibition of growth at 150 g/ha (Chenopodium album [24]): ≥ 90%; Ki [25]: 5.02 µM; inhibition of growth at 150 g/ha (Echinochloa crus-galli): < 50%

# From ChEMBL document CHEMBL3046780, “Syntheses and herbicidal activity of new triazolopyrimidine-2-sulfonamides as acetohydroxyacid synthase inhibitor” (Bioorg Med Chem, 2010)
